Assay results as given in paper PMC8721857 (Oncology Letters, 2021).

How the values were obtained:
[1] = test system: A2780cis cells; experiment: Colony formation assay, A2780cis; format: cell-based
Method in brief: (§1)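 A2780 (1×10^3) or A2780cis (2×10^3) cells were seeded per 3.5-cm dish and grown 24 h. They were exposed 72 h to test compound or cisplatin at 1X or 2X IC50, then PBS-washed. Fresh medium followed for 5 days at 37°C. Staining was 0.5% crystal violet in 25% methanol, 10 min RT. Clusters of ≥50 cells were counted by microscope. Colonies expressed as % of control.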

[2] = test system: A2780 cells; experiment: Colony formation assay, A2780; format: cell-based
Method in brief: as §1

[3] = IC50 and 2X IC50 concentrations, 72 h treatment, vs control

N.N.[Cl][Pt][Cl] [cisplatin]
colony formation [1, 3]: almost completely inhibited | cells per colony after treatment (unable to divide) ([1]; colony formation assay): 3–5 cells/colony | colony formation [2, 3]: almost completely inhibited | cells per colony after treatment (unable to divide) ([2]; colony formation assay): 3–5 cells/colony
